Assay results reported in ChEMBL document CHEMBL1133128, “Hepatitis C viral IRES inhibition by phenazine and phenazine-like molecules” (Bioorg Med Chem Lett, 2000).
In brackets after ≈: the same amount, converted by molar mass.

What was measured:
Huh-7 [1] = assay: Cytotoxic concentration of compound HC40 cells determined by using MTT assay; format: functional; conditions: Homo sapiens
Huh-7 [2] = assay: Anti-Hepatitis C Viral IRES activity of compound by measured as Fluci signal in HC40 cells; format: functional, cell-based; conditions: Homo sapiens
In short: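 Huh7-derived HC40 line expressing CAT-IRES-Fluci under a CMV promoter, so luciferase reports IRES-dependent translation. Cells seeded at 1.5×10^4/well 24 h before dosing. Compounds added at various concentrations in 0.2% DMSO final and incubated 24 h at 37 °C. Cells washed twice in PBS, lysed 10 min in the dark in luciferin lysis buffer, then luciferase read.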

[3] = Ratio of inhibitory concentration against Hepatitis C Viral IRES in HC40 cells to that of HCF cells was determined; format: functional
In short: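 Ratio of the HC40 value to the HCF value. HCF cells are pooled Huh-7 stably transfected with CMV-Fluci (CMV control, no IRES control). Both lines seeded at 1.5×10^4/well 24 h ahead, dosed at various concentrations in 0.2% DMSO final for 24 h at 37 °C, washed twice in PBS, lysed in luciferin buffer for 10 min in the dark, and luciferase read.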

Row | IC50 (Huh-7 [2]) [µg/mL] | SMILES | CC50 (Huh-7 [1]) [µg/mL] | Ratio [3]
1 | 1 | CCN(CC)c1ccc2[o+]c3cc(C)c(N)cc3nc2c1.[Cl-] | < 1 | 3
2 | > 10 | Nc1ccc2c(c1)NC(=O)c1cc(N)cnc1O2 | > 10 | 
3 | > 10 | Cc1cc2nc3ccc(N(C)C)cc3nc2cc1I | > 10 | 
4 | 3.74 (≈ 16.6 µM) | Cc1cc2nc3ccc(O)cc3nc2cc1N | > 10 | >2.7
5 | 2.19 (≈ 8.58 µM) | CN(C)c1ccc(Nc2ccc(N(C)C)cc2)cc1 | 2.3 (≈ 9.01 µM) | 0.8
6 | > 10 | Nc1ccc2c(c1)Oc1ncccc1C(=O)N2 | > 10 | 
7 | > 10 | Nc1ccc2[nH]c3ccc(N)cc3c2c1 | > 10 | 
8 | > 10 | Nc1ccc(Nc2ccc(N)cc2)cc1 |  | 
9 | > 10 | CN(C)c1ccc2c(c1)Sc1cc(N(C)C)ccc1N2C(=O)c1ccccc1 | > 10 | 
10 | 0.02 (≈ 0.0793 µM) | Cc1cc2nc3ccc(N(C)C)cc3nc2cc1N | > 10 | 10
11 | 1 (≈ 2.79 µM) | Cc1cc2c(cc1N)N(c1ccccc1C)c1cc(N(C)C)c(C)cc1N2 | > 10 | 1
12 | 2.86 | CC(=O)[O-].Nc1ccc2nc3ccc(N)cc3[s+]c2c1 [THIONIN ACETATE] | 4.67 | 1.7

Row | SMILES | IC50 (Huh-7 [2]) [µg/mL] | CC50 (Huh-7 [1]) [µg/mL] | Ratio [3]
13 | Nc1cc2nc3ccccc3nc2cc1N | 4.03 (≈ 19.2 µM) | > 10 | 2.5
14 | CN(C)c1ccc(C(=O)c2ccc(N(C)C)cc2)cc1 [MICHLER'S KETONE] | > 10 |  | 
